Screening results deposited in PubChem by Sanford-Burnham Center for Chemical Genomics.
Apaf-1 act – activators of human Apaf-1 apoptosome; O14727; Apaf-1 apoptosome caspase-3 activation, DEVD-Rh110 fluorescence; hits give low values; activity change, negative = activation, % at 20 µM; 330,000 tested, 0.31% active; AID 489031;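 active = activity change at or below -40% at 20 µM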
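system = biochemical Apaf-1 apoptosome reconstitution | buffer or medium = 20 mM HEPES pH 7.5 with CHAPS, BSA | also added = dATP and cytochrome c as apoptosome triggers, (Z-DEVD)2-Rh110 substrate | incubation = 30 min compound preincubation and 50 min reaction, both room temperature | measured by = fluorescence, 540 nm emission, 480 nm excitation | read-out basis = Caspase-3 cleavage activity downstream of Apaf-1 activation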
Rh110 act interf – interferes with Rh110 fluorescence, flagging false Apaf-1 activators; shares compounds with Apaf-1 act; Rh110 fluorescence interference, quenched caspase reaction, Ex480/Em540; fluorescence interference (activity change), % at 20 µM, hits read low; 980 tested, under 10 active;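 active = mean activity change at or below -40% when tested at 20 µM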
Apaf-1 act conf2 – Apaf-1 (human) activation, single-dose confirmed. shares compounds with Apaf-1 act. reconstituted apoptosome caspase-3 activity, DEVD-Rh110 fluorescence; hits give low values. activity change, negative = activation, % at 20 µM. 980 tested, 5% active. AID 504617;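 active = mean activity change at or below -40%, meaning activation of 40% or more, at 20 µM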
Fluor interf act – counter-screen for Apaf-1 activators: fluorescence interference, dose response. shares compounds with Apaf-1 act. fluorescence interference counterscreen, Apaf-1 activator assay. EC50, µM. 55 tested, under 10 active; call rule not given here
Starred values were filed as active, the others as inactive; nt = no result given. These entries were drawn from the full list.

SMILES | Apaf-1 act | Rh110 act interf | Apaf-1 act conf2 | others
C#CCOCCOCCOCCNc1nc(N2CCN(C(=O)[C@H](CCCCN)n3cc([C@@H](N)[C@H](C)CC)nn3)CC2)nc(N2CCN(C(=O)[C@H](CCCCN)n3cc([C@@H](N)CC(N)=O)nn3)CC2)n1 | 44 | nt | nt
CS(=O)(=O)N(CC(=O)Nc1c(F)cccc1F)Cc1ccccc1 | -59* | 7 | 14
O=C(Nc1ccc(N2CCN(C(=O)c3ccccc3F)CC2)cc1)c1cncc(Br)c1 | -65* | 14 | 17
COc1ccc(C[C@H]2CN3C(=NC[C@@H]3C(C)C)N2C[C@H](C)NC(=O)c2ccc(C)c(Br)c2)cc1 | 48 | nt | nt
CC(C)[C@H](NC(=O)N1CCC(Cc2ccccc2)CC1)C(=O)O | 42 | nt | nt
Clc1cccc(Cl)c1CNC1CCCC1 | -48* | -2 | 2
CN1CCC[C@@H]1CCNC(=O)c1c(-c2ccc3c(c2)OCO3)noc1-c1ccsc1 | 40 | nt | nt
NC(=O)c1ccc(N=C2C(=O)Nc3ccc([N+](=O)[O-])cc32)cc1 | 56 | nt | nt
Cc1cc(C)cc(NC(=O)C2C3C=CC4(O3)C2C(=O)N(CCCN2CCCCC2)C4C(=O)NC2CCCCC2)c1 (stereo unspecified) | -325* | 3 | 17
COc1ccc(CCN(C)C(=O)c2cccc(S(=O)(=O)NCc3ccccc3)c2)cc1OC | 57 | nt | nt
CCCCCCSc1cccc(-c2nc3cc(C)ccn3c2NCc2ccccc2)c1 | 40 | nt | nt
COc1ccccc1-c1sc2cc3c(cc2c1-c1ccc(OCCN2CCCCC2)cc1)OCO3 | 59 | nt | nt
Cc1c(N=Cc2cccs2)c(=O)n(-c2ccccc2)n1C | -182* | 1 | 8
O=C(C1CC(=O)N(c2ccc3c(c2)OCCO3)C1)N1CCCC(C(F)(F)F)C1 (stereo unspecified) | -45* | 5 | 2
COc1ccc(-c2cc(=O)oc3cc(OCC(=O)Nc4ccc(CCO)cc4)ccc23)cc1 | -55* | 0 | -20
CCN1CCN(c2cc(N3CCN(C(=O)c4ccco4)CC3)c3c4c(onc24)-c2ccccc2C3=O)CC1 | 42 | nt | nt
COc1ccc(C(CNC(=O)c2cccc(NS(=O)(=O)c3ccc(C)c(F)c3)c2)N(C)C)cc1 (stereo unspecified) | 52 | nt | nt
CCc1ccccc1OCC(=O)Nc1ccc(N2CCCC2)cc1C | 43 | nt | nt
Cc1ccc(C(=O)NCCN2C3=NC[C@H](C)N3C[C@H]2Cc2ccc(O)cc2)cc1Br | -440* | 0 | 8
CC(C)[C@H](CO)Nc1nc(Nc2ccc(Cl)c(C(=O)O)c2)c2ncn(C(C)C)c2n1 | 44 | nt | nt
CCN(CC)c1ccc(S(=O)(=O)N2CCCCC2)cc1NC(=O)C1CSC2(C)CCC(=O)N12 (stereo unspecified) | 51 | nt | nt
CCOc1cc(/C=C/C(=O)Nc2ccc(C(=O)NCCN(CC)CC)cc2)ccc1OCC(C)C | 47 | nt | nt | Fluor interf act=>100
COc1ccc2c(c1)OC[C@H]1[C@H]2N2C(=O)c3cc(OC)c(OC)cc3NC(=O)[C@@]2(C)[C@H]1c1ccccc1 | -143* | 6 | 12
NC(=O)CSc1nc2scc(-c3ccc(Cl)cc3)c2c(=O)n1Cc1ccccc1 | 47 | nt | nt
Cn1/c(=N/NC(=O)c2ccccc2F)sc2ccccc21 | -72* | 5 | 2
SMILES | Apaf-1 act | Rh110 act interf | Apaf-1 act conf2 | others
O=c1[nH]c(CN2CCc3ccccc3C2)nc2ccccc12 | 65 | nt | nt
Cc1noc(C)c1C(=O)Nc1ccc(F)cc1F | -71* | 16 | 11
O=C(CC1Nc2cccc3cccc(c23)NC1=O)Nc1ccc(F)cc1 (stereo unspecified) | 96 | nt | nt
COCCNC(=O)c1c(N)n(CCC2=CCCCC2)c2nc3ccccc3nc12 | 63 | nt | nt
O=C(NNc1cc(N2CCOCC2)nc(N2CCOCC2)n1)c1ccc([N+](=O)[O-])cc1 | 97 | nt | nt
N#C/C(=N/Nc1ccccc1[N+](=O)[O-])C(N)=S | -40* | 10 | 4
Cc1ccc(SCC(=O)OCC(=O)NCCNC(=O)COC(=O)CSc2ccc(C)c(C)c2)cc1C | 40 | nt | nt
CNC(=S)N/N=C(\C)c1ccc(C)c(C)c1 | -246* | 2 | 6
Cc1ccc(S(=O)(=O)c2nc(S(C)(=O)=O)sc2N(C)C)cc1 | -90* | -9 | -23
CCOC(=O)C1CCN(S(=O)(=O)c2ccc3c4c2CC(=O)N4CC(C)S3)CC1 (stereo unspecified) | 44 | nt | nt
CCCCN(C)C1=CC2=CC(=C(C#N)C#N)CCC2CC1 (stereo unspecified) | -76* | -659* | -40
CCOc1ccc(S(=O)(=O)N2CCCCC2)cc1NC(=O)C1=COCCO1 | -131* | 18 | 19
CCC1(C)NC(=O)N(CC(=O)N2CCC(Cc3ccccc3)CC2)C1=O (stereo unspecified) | 58 | nt | nt
Cc1ccc(C)c(S(=O)(=O)NCc2ccc(C(=O)N3CCOCC3)cc2)c1 | -47* | 8 | 11
CCCN(CC(=O)Nc1ccccc1C)C(=O)c1sc2ccccc2c1Cl | 61 | nt | nt
CCOC(=O)N1CCC(NC(=O)c2ccc3c(c2)sc2nc(-c4ccc(OC)cc4)cn23)CC1 | 44 | nt | nt
CC(C)(C)c1ccc(C(O)CCCN2CCC(C(O)(c3ccccc3)c3ccccc3)CC2)cc1 (stereo unspecified) | 53 | nt | nt
Cc1cc(/C=C2\SC(=O)N(C)C2=O)c(C)n1-c1ccc(O)cc1 | 71 | nt | nt
CC(C)(C)N1C(=O)Cc2c1nc(N)c1c(N)nc(N3CCCCC3CO)c(C#N)c21 (stereo unspecified) | 99 | nt | nt
CC(C)(C)c1ccc(OCCOc2ccc(C(C)(C)C)cc2NC=O)c(NC=O)c1 | 41 | nt | nt
COc1ccc(C(=O)c2c(C(F)(F)F)oc3c2C(=O)c2ccccc2C3=O)cc1OC | 85 | nt | nt
CC(=O)Nc1c(I)c(NC(C)=O)c(I)c(C(=O)O)c1I | 11 | nt | nt
COc1ccc(SC[C@H](C)CN2CC[C@H](NC(=O)OCc3ccccc3)CCC2=O)cc1 | 70 | nt | nt
CN1N=C(C(C)(C)C)CC1=O | 41 | nt | nt
COc1cccc(/C=N/NC(=O)CCn2nnc3ccccc32)c1 | -70* | 1 | 6
SMILES | Apaf-1 act | Rh110 act interf | Apaf-1 act conf2 | others
COCCCC1CCN(Cc2nc(-c3ccccc3)no2)CC1 | -51* | 7 | 11
CCOC(=O)N1CCN(C2=C(NS(=O)(=O)c3ccc(C)cc3)C(=O)c3ccccc3C2=O)CC1 | 86 | nt | nt
CCC(Cc1ccccc1)NC(=O)CCn1cccc1 (stereo unspecified) | -220* | 2 | 2
C#CCOCCOCCOCCNc1nc(N2CCN(C(=O)CCCCCCCCCCNC(=O)[C@H](CCCCN)n3cc(CCO)nn3)CC2)nc(N2CCN(C(=O)CCCCCCCCCCNC(=O)[C@H](CCCCN)n3cc(CCO)nn3)CC2)n1 | 64 | nt | nt
Cc1cc(F)c(F)c(C(=O)N2CCCCC2C)c1Cl (stereo unspecified) | -116* | 4 | 18
O=C1NC(c2ccc(-c3ccccc3[N+](=O)[O-])o2)C(C(=O)c2ccc(F)cc2)C(O)(C(F)(F)F)N1 (stereo unspecified) | 51 | nt | nt
COc1ccc(/C=N/NC(=O)c2nn(-c3ccc(Cl)cc3)c(=O)c3c(N)scc23)cc1 | 54 | nt | nt
Nc1c(C(=O)NCc2ccc3c(c2)OCO3)c2nc3ccccc3nc2n1CCCN1CCOCC1 | 90 | nt | nt
COc1cc([N+](=O)[O-])cc(/C=N/NC(=O)C(C)Nc2cccc3ccccc23)c1O (stereo unspecified) | 93 | nt | nt
O=C(/C=C/c1ccco1)c1ccc(NC(=O)C23CC4CC(CC(C4)C2)C3)cc1 | 45 | nt | nt
